# Experimental data from ChEMBL document CHEMBL4351000, “Inhibitory selectivity among class I HDACs has a major impact on inflammatory gene expression in macrophages” (Eur J Med Chem, 2019).
# Activity calls are given as the source filed them. The calls are words filed in the database; no cut-off is given here.
# Tests used:
# [1] = molecular target: T1, Histone deacetylase 1/2 (Mus musculus) (UniProt O09106+P70288); assay: Inhibition of HDAC1/2 in LPS/IFNgamma-stimulated mouse RAW264.7 cells assessed as upregulation of IL-10 gene expression at 1 to 5 uM pretreated for 16 hrs followed by LPS stimulation and measured after 4 hrs by RT-qPCR analysis; type: cell-based
# T1 sequence (O09106 whole entry, looked up): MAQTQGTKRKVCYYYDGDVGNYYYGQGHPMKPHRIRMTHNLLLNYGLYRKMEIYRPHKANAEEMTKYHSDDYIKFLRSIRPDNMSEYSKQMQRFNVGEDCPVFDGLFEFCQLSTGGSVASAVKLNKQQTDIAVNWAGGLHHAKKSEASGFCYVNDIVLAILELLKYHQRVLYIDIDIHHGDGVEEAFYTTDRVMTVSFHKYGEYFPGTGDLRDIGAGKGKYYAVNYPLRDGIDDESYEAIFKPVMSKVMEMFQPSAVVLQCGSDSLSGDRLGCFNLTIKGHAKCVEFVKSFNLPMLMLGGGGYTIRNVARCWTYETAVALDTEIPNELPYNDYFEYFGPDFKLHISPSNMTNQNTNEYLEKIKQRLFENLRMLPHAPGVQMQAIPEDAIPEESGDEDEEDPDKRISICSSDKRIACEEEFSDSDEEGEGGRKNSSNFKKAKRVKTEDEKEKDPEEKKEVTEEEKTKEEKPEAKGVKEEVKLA
# T1 sequence (P70288 whole entry, looked up): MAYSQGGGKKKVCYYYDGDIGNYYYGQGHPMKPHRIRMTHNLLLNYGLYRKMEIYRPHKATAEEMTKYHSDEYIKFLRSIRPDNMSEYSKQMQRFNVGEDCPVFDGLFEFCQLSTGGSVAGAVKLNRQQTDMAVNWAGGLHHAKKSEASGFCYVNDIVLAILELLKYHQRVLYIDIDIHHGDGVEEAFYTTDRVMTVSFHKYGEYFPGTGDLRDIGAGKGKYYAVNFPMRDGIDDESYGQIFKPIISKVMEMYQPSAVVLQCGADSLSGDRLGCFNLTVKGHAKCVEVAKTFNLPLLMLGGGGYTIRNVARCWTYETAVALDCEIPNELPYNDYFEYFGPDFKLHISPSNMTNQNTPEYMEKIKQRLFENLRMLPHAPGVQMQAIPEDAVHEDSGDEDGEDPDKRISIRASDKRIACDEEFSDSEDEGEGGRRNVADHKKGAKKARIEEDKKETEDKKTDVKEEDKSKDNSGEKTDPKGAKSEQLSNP
# Outline: (§1)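 RAW264.7 cells were treated with inhibitor for 20 h in total, with LPS/IFNγ added for the final 4 h; vehicle was a proportional DMSO dilution. Cells were washed twice with DPBS, total RNA was isolated, and IL10, iNOS, IL6 and TNFα transcripts were quantified by RT-qPCR relative to vehicle. Mean ± SD of 2–3 independent experiments.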
# [2] = molecular target: Histone deacetylase 3/Nuclear receptor corepressor 2 (HDAC3/NCoR2) (Homo sapiens, UniProt O15379); assay: Inhibition of human recombinant C-terminal His-tagged HDAC3/NCOR2 using Boc-Lys-(epsilon-Ac)-AMC as fluorogenic substrate incubated for 90 mins by fluorescence based assay; type: protein-complex assay
# Histone deacetylase 3/Nuclear receptor corepressor 2 (HDAC3/NCoR2), sequence (O15379 whole entry): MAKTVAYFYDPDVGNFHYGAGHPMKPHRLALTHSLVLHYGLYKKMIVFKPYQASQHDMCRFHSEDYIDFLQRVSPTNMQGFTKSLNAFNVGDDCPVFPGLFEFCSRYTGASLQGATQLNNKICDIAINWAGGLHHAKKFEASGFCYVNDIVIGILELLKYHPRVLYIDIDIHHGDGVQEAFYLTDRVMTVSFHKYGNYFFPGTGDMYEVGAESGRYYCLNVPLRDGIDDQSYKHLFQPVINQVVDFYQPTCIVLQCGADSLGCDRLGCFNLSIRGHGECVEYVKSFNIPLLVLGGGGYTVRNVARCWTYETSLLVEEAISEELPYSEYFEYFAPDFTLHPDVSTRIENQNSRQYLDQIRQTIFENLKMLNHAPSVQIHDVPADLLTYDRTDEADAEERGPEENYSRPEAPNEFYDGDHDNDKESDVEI
# Histone deacetylase 3/Nuclear receptor corepressor 2 (HDAC3/NCoR2), sequence (Q9Y618 whole entry, further chain): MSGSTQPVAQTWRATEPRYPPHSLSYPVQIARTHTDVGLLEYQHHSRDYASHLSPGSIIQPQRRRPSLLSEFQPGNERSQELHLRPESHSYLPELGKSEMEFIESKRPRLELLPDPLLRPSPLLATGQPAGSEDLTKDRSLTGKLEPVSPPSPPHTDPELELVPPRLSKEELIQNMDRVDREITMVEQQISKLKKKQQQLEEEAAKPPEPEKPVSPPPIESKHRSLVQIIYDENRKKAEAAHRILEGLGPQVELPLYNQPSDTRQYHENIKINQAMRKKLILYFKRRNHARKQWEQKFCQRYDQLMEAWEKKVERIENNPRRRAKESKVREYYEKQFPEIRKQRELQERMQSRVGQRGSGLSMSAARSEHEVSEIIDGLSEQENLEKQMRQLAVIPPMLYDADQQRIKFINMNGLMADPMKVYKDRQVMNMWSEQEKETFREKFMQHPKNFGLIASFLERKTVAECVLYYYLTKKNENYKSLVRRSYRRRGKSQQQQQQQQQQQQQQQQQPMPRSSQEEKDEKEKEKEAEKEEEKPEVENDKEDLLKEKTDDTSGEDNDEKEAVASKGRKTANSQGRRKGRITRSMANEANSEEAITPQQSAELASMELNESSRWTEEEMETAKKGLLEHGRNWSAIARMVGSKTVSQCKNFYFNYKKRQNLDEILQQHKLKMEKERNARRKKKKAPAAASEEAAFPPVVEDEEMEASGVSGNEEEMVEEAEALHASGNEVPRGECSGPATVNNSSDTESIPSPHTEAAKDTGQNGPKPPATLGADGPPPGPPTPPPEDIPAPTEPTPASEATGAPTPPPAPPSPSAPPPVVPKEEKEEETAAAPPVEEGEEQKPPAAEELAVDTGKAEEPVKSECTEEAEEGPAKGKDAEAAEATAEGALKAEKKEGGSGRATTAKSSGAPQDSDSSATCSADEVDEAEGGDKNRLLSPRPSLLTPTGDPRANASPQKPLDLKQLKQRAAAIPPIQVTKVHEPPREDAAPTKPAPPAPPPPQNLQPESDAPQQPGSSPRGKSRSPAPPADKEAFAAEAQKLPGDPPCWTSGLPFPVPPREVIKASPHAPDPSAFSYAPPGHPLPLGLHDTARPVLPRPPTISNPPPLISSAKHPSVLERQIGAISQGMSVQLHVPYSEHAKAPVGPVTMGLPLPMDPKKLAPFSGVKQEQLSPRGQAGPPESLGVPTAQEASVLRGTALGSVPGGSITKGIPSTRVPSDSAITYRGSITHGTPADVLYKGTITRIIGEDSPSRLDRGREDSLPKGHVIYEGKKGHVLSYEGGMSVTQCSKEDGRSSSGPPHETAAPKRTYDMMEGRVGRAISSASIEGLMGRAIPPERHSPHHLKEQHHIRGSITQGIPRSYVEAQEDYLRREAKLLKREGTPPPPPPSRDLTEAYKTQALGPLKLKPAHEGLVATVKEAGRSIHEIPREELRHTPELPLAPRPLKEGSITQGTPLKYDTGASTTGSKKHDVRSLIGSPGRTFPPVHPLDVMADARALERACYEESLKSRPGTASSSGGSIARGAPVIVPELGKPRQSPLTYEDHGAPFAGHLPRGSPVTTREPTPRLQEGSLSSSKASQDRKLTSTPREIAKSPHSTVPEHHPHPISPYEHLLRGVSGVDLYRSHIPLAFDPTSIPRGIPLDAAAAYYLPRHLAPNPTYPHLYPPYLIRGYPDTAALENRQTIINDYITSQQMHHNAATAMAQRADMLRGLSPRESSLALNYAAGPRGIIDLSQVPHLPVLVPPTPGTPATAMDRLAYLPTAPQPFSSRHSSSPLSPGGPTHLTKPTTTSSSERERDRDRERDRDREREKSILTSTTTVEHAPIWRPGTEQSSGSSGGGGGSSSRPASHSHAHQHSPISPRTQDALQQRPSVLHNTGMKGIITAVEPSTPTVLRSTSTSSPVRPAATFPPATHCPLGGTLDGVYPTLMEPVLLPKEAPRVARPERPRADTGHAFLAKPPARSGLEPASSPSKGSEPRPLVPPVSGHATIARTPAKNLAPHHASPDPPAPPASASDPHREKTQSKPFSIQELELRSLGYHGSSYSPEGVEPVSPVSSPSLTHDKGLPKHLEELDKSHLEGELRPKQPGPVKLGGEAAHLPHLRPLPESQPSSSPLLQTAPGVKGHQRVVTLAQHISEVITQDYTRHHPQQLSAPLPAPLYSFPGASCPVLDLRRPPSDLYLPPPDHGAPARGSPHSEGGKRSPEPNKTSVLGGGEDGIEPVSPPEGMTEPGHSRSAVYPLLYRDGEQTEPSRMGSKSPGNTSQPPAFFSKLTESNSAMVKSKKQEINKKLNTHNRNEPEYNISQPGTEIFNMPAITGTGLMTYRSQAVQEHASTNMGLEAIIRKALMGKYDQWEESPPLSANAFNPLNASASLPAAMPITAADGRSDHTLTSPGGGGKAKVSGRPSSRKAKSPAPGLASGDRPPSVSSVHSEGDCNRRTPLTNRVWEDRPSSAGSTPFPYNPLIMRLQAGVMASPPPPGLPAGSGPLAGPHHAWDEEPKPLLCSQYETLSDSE
# [3] = molecular target: T1, Histone deacetylase 1/2 (Mus musculus); assay: Inhibition of HDAC1/2 in LPS/IFNgamma-stimulated mouse RAW264.7 cells assessed as upregulation of iNOS gene expression at 1 to 5 uM pretreated for 16 hrs followed by LPS stimulation and measured after 4 hrs by RT-qPCR analysis; type: cell-based; outline: as §1
# RAW264.7 = assay: Cytotoxicity against mouse RAW264.7 cells assessed as cell viability at 1 to 5 uM incubated for 24 hrs by MTS assay; type: cell-based; settings: raw264.7, 24 h
# Outline: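 RAW264.7 macrophages (passage 5–16) were grown in DMEM GlutaMAX with 10% FBS at 37 °C and 5% CO₂, then seeded at 25,000 cells/cm². The next day, medium was replaced with inhibitor-containing medium for 24 h at 37 °C. MTS reagent was added for 2 h at 37 °C in the dark. Absorbance was read at 490 nm and expressed as % of control.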
# [4] = molecular target: T1, Histone deacetylase 1/2 (Mus musculus); assay: Inhibition of HDAC1/2 in LPS/IFNgamma-stimulated mouse RAW264.7 cells assessed as upregulation of IL-6 gene expression at 1 to 5 uM pretreated for 16 hrs followed by LPS stimulation and measured after 4 hrs by RT-qPCR analysis; type: cell-based; outline: as §1
# [5] = molecular target: T1, Histone deacetylase 1/2 (Mus musculus); assay: Inhibition of HDAC1/2 in LPS/IFNgamma-stimulated mouse RAW264.7 cells assessed as upregulation of TNF-alpha gene expression at 1 to 5 uM pretreated for 16 hrs followed by LPS stimulation and measured after 4 hrs by RT-qPCR analysis; type: cell-based; outline: as §1
# [6] = molecular target: Histone deacetylase 1 (Mus musculus) (UniProt O09106); assay: Inhibition of HDAC1 in LPS/IFNgamma-stimulated mouse RAW blue cells assessed as upregulation of NFkappaB transcriptional activity by measuring increase in SEAP activity at 1 to 5 uM pretreated for 16 hrs followed by LPS stimulation and measured after 4 hrs by quanti blue reagent-based reporter gene assay
# Histone deacetylase 1 (Mus musculus), sequence (O09106 whole entry): as the sequence (O09106 whole entry, looked up) above
# Outline: (§2)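 NF-κB SEAP reporter assay in RAW264.7-derived RAW-Blue cells (passage 4–14), seeded at about 550,000 cells/mL. Cells were pre-incubated with inhibitor for 16 h, then stimulated with 10 ng/mL LPS/IFNγ for 4 h. Supernatant was mixed 1:9 into QUANTI-Blue and incubated 3 h at 37 °C; absorbance was read at 650 nm as % of control. Mean ± SD of 3 independent experiments.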
# Histone deacetylase 2 = Histone deacetylase 2 (Homo sapiens, UniProt Q92769); assay: Inhibition of human recombinant C-terminal FLAG-tagged HDAC2 using Boc-Lys-(epsilon-Ac)-AMC as fluorogenic substrate incubated for 90 mins by fluorescence based assay
# Histone deacetylase 2, sequence (Q92769 whole entry): as the sequence (P70288 whole entry, looked up) above, with A289V, P477T, A480T counted along it
# Histone deacetylase 1 = Histone deacetylase 1 (Homo sapiens, UniProt Q13547); assay: Inhibition of human recombinant C-terminal His/FLAG-tagged HDAC1 using Boc-Lys-(epsilon-Ac)-AMC as fluorogenic substrate incubated for 90 mins by fluorescence based assay
# Histone deacetylase 1, sequence (Q13547 whole entry): as the sequence (O09106 whole entry, looked up) above, with K8R, E399D, D424E counted along it
# Homo sapiens [7] = species: Homo sapiens; assay: Selectivity ratio of IC50 for human recombinant C-terminal His-tagged HDAC3/NCOR2 to IC50 for human recombinant C-terminal His/FLAG-tagged HDAC1
# Outline: (§3)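 Fluorogenic assay using human recombinant HDAC1 (FLAG/His), HDAC2 (FLAG) or HDAC3/NcoR2 (His) in pH 8.0 Tris buffer with NaCl, KCl, MgCl₂, 0.01% Triton-X and 1 mg/mL BSA. Enzyme, inhibitor dilutions and Boc-Lys(ε-Ac)-AMC were incubated 90 min at 37 °C. Trypsin/200 μM vorinostat stop solution was added for 30 min, then fluorescence read (ex 370/em 460 nm). IC50s came from curve fits; the ratio is HDAC3 IC50 over HDAC2 or HDAC1 IC50.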
# [8] = molecular target: T1, Histone deacetylase 1/2 (Mus musculus); assay: Inhibition of HDAC1/2 in LPS/IFNgamma-stimulated mouse RAW264.7 cells assessed as upregulation of IL-10 gene expression at pretreated for 16 hrs followed by LPS stimulation and measured after 4 hrs by RT-qPCR analysis; type: cell-based; outline: as §1
# [9] = molecular target: T1, Histone deacetylase 1/2 (Mus musculus); assay: Inhibition of HDAC1/2 in LPS/IFNgamma-stimulated mouse RAW264.7 cells assessed as upregulation of IL-6 gene expression at pretreated for 16 hrs followed by LPS stimulation and measured after 4 hrs by RT-qPCR analysis; type: cell-based; outline: as §1
# Homo sapiens [10] = species: Homo sapiens; assay: Selectivity ratio of IC50 for human recombinant C-terminal His-tagged HDAC3/NCOR2 to IC50 for human recombinant C-terminal FLAG-tagged HDAC2; outline: as §3
# [11] = molecular target: T1, Histone deacetylase 1/2 (Mus musculus); assay: Inhibition of HDAC1/2 in LPS/IFNgamma-stimulated mouse RAW264.7 cells assessed as upregulation of iNOS gene expression at pretreated for 16 hrs followed by LPS stimulation and measured after 4 hrs by RT-qPCR analysis; type: cell-based; outline: as §1
# [12] = molecular target: T1, Histone deacetylase 1/2 (Mus musculus); assay: Inhibition of HDAC1/2 in LPS/IFNgamma-stimulated mouse RAW264.7 cells assessed as upregulation of TNF-alpha gene expression at pretreated for 16 hrs followed by LPS stimulation and measured after 4 hrs by RT-qPCR analysis; type: cell-based; outline: as §1
# [13] = molecular target: T2, Histone deacetylase 3 (Mus musculus) (UniProt O88895); assay: Inhibition of HDAC3 in LPS/IFNgamma-stimulated mouse RAW264.7 cells assessed as IL-6 gene expression at 1 uM pretreated for 16 hrs followed by LPS stimulation and measured after 4 hrs by RT-qPCR analysis; type: cell-based; outline: as §1
# T2 sequence (whole entry): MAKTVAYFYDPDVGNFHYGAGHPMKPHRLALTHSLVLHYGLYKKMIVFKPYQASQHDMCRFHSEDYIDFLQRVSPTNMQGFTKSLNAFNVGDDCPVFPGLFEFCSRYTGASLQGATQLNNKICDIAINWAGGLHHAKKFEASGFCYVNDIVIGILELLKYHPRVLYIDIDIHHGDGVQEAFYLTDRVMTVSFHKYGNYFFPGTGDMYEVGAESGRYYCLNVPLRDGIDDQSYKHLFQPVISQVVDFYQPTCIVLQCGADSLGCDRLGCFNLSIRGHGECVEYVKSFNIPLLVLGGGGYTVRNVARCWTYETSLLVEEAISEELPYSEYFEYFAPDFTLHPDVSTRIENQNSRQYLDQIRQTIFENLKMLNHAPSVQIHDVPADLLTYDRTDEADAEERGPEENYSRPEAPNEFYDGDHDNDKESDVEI
# [14] = molecular target: T2, Histone deacetylase 3 (Mus musculus); assay: Inhibition of HDAC3 in LPS/IFNgamma-stimulated mouse RAW blue cells assessed as NFkappaB transcriptional activity measured as SEAP activity at 1 to 5 uM pretreated for 16 hrs followed by LPS stimulation and measured after 4 hrs by quanti blue reagent-based reporter gene assay; outline: as §2
# [15] = molecular target: T2, Histone deacetylase 3 (Mus musculus); assay: Inhibition of HDAC3 in LPS/IFNgamma-stimulated mouse RAW264.7 cells assessed as IL-10 gene expression at 1 uM pretreated for 16 hrs followed by LPS stimulation and measured after 4 hrs by RT-qPCR analysis; type: cell-based; outline: as §1
# [16] = molecular target: T2, Histone deacetylase 3 (Mus musculus); assay: Inhibition of HDAC3 in LPS/IFNgamma-stimulated mouse RAW264.7 cells assessed as TNF-alpha gene expression at 1 uM pretreated for 16 hrs followed by LPS stimulation and measured after 4 hrs by RT-qPCR analysis; type: cell-based; outline: as §1
# [17] = molecular target: T2, Histone deacetylase 3 (Mus musculus); assay: Inhibition of HDAC3 in LPS/IFNgamma-stimulated mouse RAW264.7 cells assessed as iNOS gene expression at 1 uM pretreated for 16 hrs followed by LPS stimulation and measured after 4 hrs by RT-qPCR analysis; type: cell-based; outline: as §1
Compound,IC50 [2],Activity (RAW264.7),IC50 (Histone deacetylase 2),IC50 (Histone deacetylase 1),also measured
C[C@@H](Nc1ccccc1)c1ccc(C(=O)Nc2ccccc2N)cc1,5000 nM,Non-Toxic,4200 nM,1300 nM,Activity [1]: Active; Activity [3]: Active; Activity [4]: Active; Activity [5]: Active; Activity [6]: Active
Nc1ccccc1NC(=O)c1ccc(CNC(=O)OCc2cccnc2)cc1 [ENTINOSTAT],,Non-Toxic,,,
Nc1ccccc1NC(=O)c1ccc(CNc2ccccc2)cc1,600 nM,,1400 nM,1000 nM,
Nc1ccccc1NC(=O)CCCCCNc1ccccc1,400 nM,,1300 nM,1200 nM,
CN(Cc1ccc(C(=O)Nc2ccccc2N)cc1)c1ccccc1,2800 nM,,500 nM,1000 nM,
Nc1ccccc1NC(=O)CCCCNC(=O)c1ccccc1,,Non-Toxic,,,
Nc1ccccc1NC(=O)CCCCCC(=O)c1ccccc1,1200 nM,,3700 nM,1900 nM,
C[C@H](Nc1ccccc1)c1ccc(C(=O)Nc2ccccc2N)cc1,11000 nM,Non-Toxic,8300 nM,2400 nM,
CC(Nc1ccccc1)c1ccc(C(=O)Nc2ccccc2N)cc1 (stereo not drawn),8500 nM,Non-Toxic,7000 nM,2300 nM,Ratio IC50 (Homo sapiens [7]): 3.7; Activity [8]: Active; Activity [9]: Active; Ratio IC50 (Homo sapiens [10]): 1.2; Activity [11]: Active; Activity [12]: Active
Nc1ccccc1NC(=O)c1ccc(C(=O)Nc2ccccc2)cc1,16000 nM,,5400 nM,3000 nM,Ratio IC50 (Homo sapiens [7]): 5.3; Ratio IC50 (Homo sapiens [10]): 3
Nc1cc(F)ccc1NC(=O)/C=C/c1cnn(C/C=C/c2ccccc2)c1,,Non-Toxic,,,Activity [13]: inactive; Activity [14]: inactive; Activity [15]: inactive; Activity [16]: inactive; Activity [17]: inactive
